According to PMC2934894 (Biochemical pharmacology, 2010):
Read-outs that look alike come from different tables or passages of the source. Blank lines part the entries; values can stand above or below the molecule they belong to.

Tests used:
ERβ [1] = molecular target: T1, ERβ (Homo sapiens, UniProt Q92731); assay: HEK293 ERE-luciferase reporter assay, ERβ alone; assay type: cell-based; conditions: HEK293, 24 hours with ligand, 10 μM and 100 μM
PC3 cells [2] = assay: MTT assay for cellular metabolic activity, PC3; assay type: cell-based, human; conditions: inhibition retained in the presence of ICI 182,780
ERα/β heterodimer = ERα/β heterodimer (Homo sapiens, UniProt P03372+Q92731); assay: BRET assay, ERα/β heterodimerization in transfected HEK293 cells; assay type: cell-based; conditions: 1 hour
ERα/β heterodimer, sequence (Q92731 whole entry, one chain of several, the tested form may be a part): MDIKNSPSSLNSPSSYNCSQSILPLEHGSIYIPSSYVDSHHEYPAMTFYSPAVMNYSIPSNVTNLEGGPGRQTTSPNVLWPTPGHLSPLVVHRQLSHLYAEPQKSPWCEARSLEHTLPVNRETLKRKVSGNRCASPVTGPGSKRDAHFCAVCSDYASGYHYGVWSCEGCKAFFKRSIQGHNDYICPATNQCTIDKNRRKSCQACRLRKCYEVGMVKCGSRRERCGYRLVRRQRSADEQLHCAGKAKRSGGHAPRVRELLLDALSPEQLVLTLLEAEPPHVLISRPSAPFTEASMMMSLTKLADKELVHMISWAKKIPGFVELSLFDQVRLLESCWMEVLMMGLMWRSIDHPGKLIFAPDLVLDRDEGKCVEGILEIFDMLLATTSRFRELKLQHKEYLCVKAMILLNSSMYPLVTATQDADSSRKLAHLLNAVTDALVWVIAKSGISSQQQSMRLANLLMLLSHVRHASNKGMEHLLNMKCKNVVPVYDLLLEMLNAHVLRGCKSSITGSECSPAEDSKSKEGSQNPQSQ
Procedure, shortened: (§1)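 HEK293 cells batch-transfected in phenol red free DMEM + 5% SFS with fusion pairs: ERα-RLuc + ERα-YFP (α/α), RLuc-ERβ + YFP-ERβ (β/β) or ERα-RLuc + YFP-ERβ (α/β). RLuc-only cells were included for the correction factor. After 24 h, cells were trypsinized and replated at 10,000/well in PBS. Compound was applied for 1 h, then coelenterazine h was added. Emission was read at 470/530 nm; BRET ratio; triplicates; E2 positive, DMSO negative control.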

ERβ/β homodimer = ERβ/β homodimer (Homo sapiens, UniProt Q92731); assay: BRET assay, ERβ/β homodimerization in transfected HEK293 cells; assay type: cell-based; conditions: 100 μM purified compound
ERβ/β homodimer, sequence (Q92731 whole entry): as the sequence (Q92731 whole entry, one chain of several, the tested form may be a part) above
ERβ/β homodimer, sequence (Q92731 whole entry): as the sequence (Q92731 whole entry, one chain of several, the tested form may be a part) above
Procedure, shortened: as §1

HC11 cells [3] = assay: MTT assay for cellular metabolic activity, HC11; assay type: cell-based, mouse; conditions: inhibition retained in the presence of ICI 182,780
ERβ [4] = molecular target: T1, ERβ; assay: Fluorescence Polarization Competition Binding Assay, ERβ
PC3 cells [5] = conditions: vs DMSO
ERα [6] = molecular target: T2, ERα (Homo sapiens, UniProt P03372); assay: Fluorescence Polarization Competition Binding Assay, ERα; conditions: read-out: Ki for binding to ERα; correlated from IC50, FP competition
Procedure, shortened: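 Competitive fluorescence polarization used purified ERα from a commercial kit. Compound was tenfold serially diluted in screening buffer (down to 10 pM final), DMSO below 1%. It was mixed with ERα (15 nM final) and Fluormone tracer (1 nM final). Incubation was 2 h in the dark at room temperature, then polarization was read in glass tubes.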

HC11 cells [7] = conditions: HC11, 10 μM synthetic compound, vs DMSO, p= 0.06
ERα/α homodimer = molecular target: T3, ERα/α homodimer (Homo sapiens, UniProt P03372); assay: BRET assay, ERα/α homodimerization in transfected HEK293 cells; assay type: cell-based; conditions: 100 μM purified compound
T3 sequence (P03372 1-595) 1: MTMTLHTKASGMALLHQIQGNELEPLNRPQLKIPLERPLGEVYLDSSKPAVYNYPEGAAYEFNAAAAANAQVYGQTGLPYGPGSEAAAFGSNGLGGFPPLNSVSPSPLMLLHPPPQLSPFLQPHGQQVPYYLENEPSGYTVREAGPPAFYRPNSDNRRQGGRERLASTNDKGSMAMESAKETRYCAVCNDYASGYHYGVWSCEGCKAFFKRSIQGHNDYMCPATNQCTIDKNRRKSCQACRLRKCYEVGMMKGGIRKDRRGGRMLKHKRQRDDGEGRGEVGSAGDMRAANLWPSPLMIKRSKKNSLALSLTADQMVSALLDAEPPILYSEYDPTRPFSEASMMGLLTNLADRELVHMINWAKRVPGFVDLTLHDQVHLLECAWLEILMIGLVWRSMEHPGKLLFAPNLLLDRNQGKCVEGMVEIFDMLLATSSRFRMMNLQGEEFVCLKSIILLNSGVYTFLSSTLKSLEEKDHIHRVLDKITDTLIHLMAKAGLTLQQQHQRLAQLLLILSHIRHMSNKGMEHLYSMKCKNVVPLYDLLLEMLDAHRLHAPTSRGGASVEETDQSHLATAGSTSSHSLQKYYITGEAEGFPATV
T3 sequence (P03372 1-595) 2: T3 sequence (P03372 1-595) 1
Procedure, shortened: as §1

ERα + ERβ = assay: HEK293 ERE-luciferase reporter assay, ERα + ERβ; assay type: cell-based
Procedure, shortened: (§2)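 HEK293 cells were batch-transfected per well with 2.5 ng of each ER (ERα alone or ERα + ERβ) plus 50 ng tk-ERE-luc. After 48 h expression, cells were exposed to ligands for 24 h and lysed. Firefly luciferase luminescence was measured and normalized to β-galactosidase luminescence in the same well.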

ERα [8] = molecular target: T2, ERα; assay: HEK293 ERE-luciferase reporter assay, ERα alone; assay type: cell-based; conditions: HEK293, 24 hours with ligand, 10 μM and 100 μM
Procedure, shortened: as §2

T1 sequence (Q92731 whole entry): as the sequence (Q92731 whole entry, one chain of several, the tested form may be a part) above

Molecule: actinopolymorphol A
- transcriptional activity of ERβ alone (ERE-luciferase) (ERβ [1]): found to activate
- cell proliferation (MTT metabolic activity) (PC3 cells [2]): inhibited
- induction for ERα/β heterodimers (BRET ratio) (ERα/β heterodimer; 10 μM purified compound): 3 fold
- increase in ERα/β heterodimerization (BRET ratio) (ERα/β heterodimer; 100 μM purified compound): 5 fold
- induction of ERβ/β homodimer (BRET ratio) (ERβ/β homodimer): less than 1.5 fold
- cell proliferation (MTT metabolic activity) (HC11 cells [3]): inhibited
- binding affinity for ERβ over ERα (ERβ [4]; FP competition binding, ERβ vs ERα): ~2 fold
- Ki (ERβ [4]; read-out: Ki for binding to ERβ, correlated from IC50, FP competition): 4.3 µM
- cell number (PC3 cells [5]; PC3, 10 μM synthetic compound, p= 0.03): statistically significant decreases
- cell number (PC3 cells [5]; PC3, 100 μM synthetic compound, p=0.002): statistically significant decreases
- Ki (ERα [6]): 6.2 µM
- cell number (HC11 cells [7]): statistically non-significant decrease
- induction of ERα/α homodimer (BRET ratio) (ERα/α homodimer): less than 1.5 fold
- transcriptional activity of ERα + ERβ (ERE-luciferase) (ERα + ERβ; HEK293, 24 hours with ligand, 10 μM and 100 μM): found to activate
- transcriptional activity of ERα alone (ERE-luciferase) (ERα [8]): not able to activate

- effect on actinopolymorphol A-dependent reporter activity (ERα + ERβ; in the presence of ERα + ERβ, HEK293 ERE-luciferase): completely abrogated
Molecule: C[C@]12CC[C@@H]3c4ccc(O)cc4C[C@@H](CCCCCCCCC[S+]([O-])CCCC(F)(F)C(F)(F)F)[C@H]3[C@@H]1CC[C@@H]2O (stereo partly shown) [ICI 182,780, reference compound]
